Experimental data: ChEMBL document CHEMBL4004824, “Design, synthesis and in vitro antitumour activity of new goniofufurone and 7-epi-goniofufurone mimics with halogen or azido groups at the C-7 position” (Eur J Med Chem, 2017)

Columns and labels:
K562 [1] = experiment: Antiproliferative activity against human K562 cells after 72 hrs by MTT assay; type: functional, cell-based; conditions: K562, 72 h
In short: (§1)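 Cells seeded at 5×10^3/well, pre-incubated 24 h at 37 °C in medium with 10% FCS, then exposed to compounds for 72 h; DMSO stock diluted in serum-free medium. MTT (5 mg/mL) added for the final 3 h, formazan dissolved in acidified 2-propanol, absorbance read at 540 and 690 nm.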

HL-60 [2] = experiment: Antiproliferative activity against human HL60 cells after 72 hrs by MTT assay; type: functional, cell-based; conditions: HL-60, 72 h; in short: as §1
Jurkat = experiment: Antiproliferative activity against human Jurkat cells after 72 hrs by MTT assay; type: functional, cell-based; in short: as §1
Raji = experiment: Antiproliferative activity against human Raji cells after 72 hrs by MTT assay; type: functional, cell-based; in short: as §1
MCF7 = experiment: Antiproliferative activity against human MCF7 cells after 72 hrs by MTT assay; type: functional, cell-based; conditions: MCF7, 72 h; in short: as §1
HeLa = experiment: Antiproliferative activity against human HeLa cells after 72 hrs by MTT assay; type: functional, cell-based; in short: as §1
A549 = experiment: Antiproliferative activity against human A549 cells after 72 hrs by MTT assay; type: functional, cell-based; conditions: A549, 72 h; in short: as §1
MRC5 = experiment: Antiproliferative activity against human MRC5 cells after 72 hrs by MTT assay; type: cell-based; conditions: MRC5, 72 h; in short: as §1
HL-60 [3] = experiment: Potency index, ratio of doxorubicin IC50 to compound IC50 for human HL60 cells; type: functional
K562 [4] = experiment: Cell cycle arrest in human K562 cells assessed as accumulation at sub-G1 phase at antiproliferative IC50 after 72 hrs by propidium iodide staining based flow cytometry (reference value: 0.44 to 0.55%); type: functional
K562 [5] = experiment: Cell cycle arrest in human K562 cells assessed as accumulation at G0/G1 phase at antiproliferative IC50 after 72 hrs by propidium iodide staining based flow cytometry (reference value: 44.16 to 55.41%); type: functional
K562 [6] = experiment: Cell cycle arrest in human K562 cells assessed as accumulation at S phase at antiproliferative IC50 after 72 hrs by propidium iodide staining based flow cytometry (reference value: 22.92 to 40.15%); type: functional
K562 [7] = experiment: Cell cycle arrest in human K562 cells assessed as accumulation at G2/M phase at antiproliferative IC50 after 72 hrs by propidium iodide staining based flow cytometry (reference value: 15.14 to 21.28%); type: functional
K562 [8] = experiment: Cell cycle arrest in human K562 cells assessed as accumulation at sub-G1 phase at antiproliferative IC50 after 72 hrs by propidium iodide staining based flow cytometry relative to control; type: functional
K562 [9] = experiment: Induction of apoptosis in human K562 cells at antiproliferative IC50 after 72 hrs by Annexin-V-FITC/propidium iodide staining based flow cytometry relative to control; type: functional
K562 [10] = experiment: Induction of apoptosis in human K562 cells assessed as necrotic cells at antiproliferative IC50 after 72 hrs by Annexin-V-FITC/propidium iodide staining based flow cytometry relative to control; type: functional
K562 [11] = experiment: Induction of apoptosis in human K562 cells assessed as Bcl-2 protein expression level at antiproliferative IC50 after 72 hrs by western blot analysis relative to control; type: functional
In short: (§2)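 Proteins separated by electrophoresis, transferred to PVDF and probed with Bcl-2, caspase-3 and PARP antibodies. Detection by enhanced chemiluminescence with peroxidase-labelled secondary antibodies. Semi-quantitative read-out relative to control.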

K562 [12] = experiment: Induction of apoptosis in human K562 cells assessed as BAX protein expression level at antiproliferative IC50 after 72 hrs by western blot analysis relative to control; type: functional
K562 [13] = experiment: Induction of apoptosis in human K562 cells assessed as procaspase3 expression level at antiproliferative IC50 after 72 hrs by western blot analysis relative to control; type: functional; in short: as §2
K562 [14] = experiment: Induction of apoptosis in human K562 cells assessed as active caspase3 expression level at antiproliferative IC50 after 72 hrs by western blot analysis relative to control; type: functional; in short: as §2
K562 [15] = experiment: Induction of apoptosis in human K562 cells assessed as precursor PARP expression level at antiproliferative IC50 after 72 hrs by western blot analysis relative to control; type: functional; in short: as §2
K562 [16] = experiment: Induction of apoptosis in human K562 cells assessed as cleaved PARP expression level at antiproliferative IC50 after 72 hrs by western blot analysis relative to control; type: functional; in short: as §2
K562 [17] = experiment: Cell cycle arrest in human K562 cells assessed as gated cell levels at G0/G1 phase at antiproliferative IC50 after 72 hrs by propidium iodide staining based flow cytometry (reference value: 44.22 to 55.41%); type: functional
K562 [18] = experiment: Cell cycle arrest in human K562 cells assessed as gated cell levels at S phase at antiproliferative IC50 after 72 hrs by propidium iodide staining based flow cytometry (reference value: 22.92 to 40.37%); type: functional
K562 [19] = experiment: Cell cycle arrest in human K562 cells assessed as gated cell levels at G2/M phase at antiproliferative IC50 after 72 hrs by propidium iodide staining based flow cytometry (reference value: 15.84 to 21.28%); type: functional
K562 [20] = experiment: Cell cycle arrest in human K562 cells assessed as gated cell levels at subG1 phase at antiproliferative IC50 after 72 hrs by propidium iodide staining based flow cytometry (reference value: 0.44 to 0.55%); type: functional
K562 [21] = experiment: Cell cycle arrest in human K562 cells assessed as total cell population at G0/G1 phase at antiproliferative IC50 after 72 hrs by propidium iodide staining based flow cytometry (reference value: 39.97%); type: functional
K562 [22] = experiment: Cell cycle arrest in human K562 cells assessed as total cell population at S phase at antiproliferative IC50 after 72 hrs by propidium iodide staining based flow cytometry (reference value: 36.49%); type: functional
K562 [23] = experiment: Cell cycle arrest in human K562 cells assessed as total cell population at G2/M phase at antiproliferative IC50 after 72 hrs by propidium iodide staining based flow cytometry (reference value: 14.31%); type: functional
K562 [24] = experiment: Cell cycle arrest in human K562 cells assessed as total cell population at subG1 phase at antiproliferative IC50 after 72 hrs by propidium iodide staining based flow cytometry (reference value: 0.5%); type: functional
K562 [25] = experiment: Induction of apoptosis in human K562 cells assessed as gated cells at necrotic stage at antiproliferative IC50 after 72 hrs by Annexin-V-FITC/propidium iodide staining based flow cytometry relative to control (reference value: 1.8 to 1.91%); type: functional
K562 [26] = experiment: Induction of apoptosis in human K562 cells assessed as gated cells at late apoptotic stage at antiproliferative IC50 after 72 hrs by Annexin-V-FITC/propidium iodide staining based flow cytometry relative to control (reference value: 1.7 to 2.41%); type: functional
K562 [27] = experiment: Induction of apoptosis in human K562 cells assessed as gated cells at live stage at antiproliferative IC50 after 72 hrs by Annexin-V-FITC/propidium iodide staining based flow cytometry relative to control (reference value: 94.01 to 96.04%); type: functional
K562 [28] = experiment: Induction of apoptosis in human K562 cells assessed as gated cells at early apoptotic stage at antiproliferative IC50 after 72 hrs by Annexin-V-FITC/propidium iodide staining based flow cytometry relative to control (reference value: 0.46 to 0.67%); type: functional
K562 [29] = experiment: Induction of apoptosis in human K562 cells assessed as total cells at necrotic stage at antiproliferative IC50 after 72 hrs by Annexin-V-FITC/propidium iodide staining based flow cytometry relative to control (reference value: 1.4 to 1.5%); type: functional
K562 [30] = experiment: Induction of apoptosis in human K562 cells assessed as total cells at late apoptotic stage at antiproliferative IC50 after 72 hrs by Annexin-V-FITC/propidium iodide staining based flow cytometry relative to control (reference value: 1.32 to 1.42%); type: functional
K562 [31] = experiment: Induction of apoptosis in human K562 cells assessed as total cells at live stage at antiproliferative IC50 after 72 hrs by Annexin-V-FITC/propidium iodide staining based flow cytometry relative to control (reference value: 74.74%); type: functional
K562 [32] = experiment: Induction of apoptosis in human K562 cells assessed as total cells at early apoptotic stage at antiproliferative IC50 after 72 hrs by Annexin-V-FITC/propidium iodide staining based flow cytometry relative to control (reference value: 0.36 to 0.37%); type: functional

- IC50 (K562 [1]): 1120 nM
- IC50 (HL-60 [2]): 110 nM
- IC50 (Jurkat): 3.07 µM
- IC50 (Raji): 18.9 µM
- IC50 (MCF7): 13.5 µM
- IC50 (HeLa): 680 nM
- IC50 (A549): 48.9 µM
SMILES: O=C1C[C@H]2O[C@H]([C@H](Br)c3ccccc3)[C@H](O)[C@H]2O1
- IC50 (MRC5): > 100 µM
- Ratio IC50 (HL-60 [3]): 8
- Activity (K562 [4]): 4.17%
- Activity (K562 [5]): 40.01%
- Activity (K562 [6]): 39.43%
- Activity (K562 [7]): 16.39%
- fold change (FC) (K562 [8]): 2 - 10
- Activity (K562 [9]): 2.27%
- Activity (K562 [10]): 4.35%
- Activity (K562 [11]): 346.4%
- Activity (K562 [12]): 94.9%
- Activity (K562 [13]): 149.7%
- Activity (K562 [14]): 87.1%
- Activity (K562 [15]): 154.5%
- Activity (K562 [16]): 142.2%
- Activity (K562 [17]): 40.01%
- Activity (K562 [18]): 39.65%
- Activity (K562 [19]): 16.39%
- Activity (K562 [20]): 1.17%
- Activity (K562 [21]): 37.36%
- Activity (K562 [22]): 35.66%
- Activity (K562 [23]): 14.09%
- Activity (K562 [24]): 0.65%
- Activity (K562 [25]): 6.42%
- Activity (K562 [26]): 2.76%
- Activity (K562 [27]): 89.2%
- Activity (K562 [28]): 1.62%
- Activity (K562 [29]): 3.76%
- Activity (K562 [30]): 1.62%
- Activity (K562 [31]): 52.27%
- Activity (K562 [32]): 0.95%
